According to publication PMC5298935 (The FEBS journal, 2016):
Where two headings read alike, the source gives them in different places. Square brackets hold non-standard residues; d marks the D form. Peptide text beside a SMILES is read from it. pS = N[C@@H](COP(=O)(O)O)C(=O)O

Assays:
[1] = target: Pin1-FL (with 6X-His tag) (Homo sapiens, UniProt Q13526); test: Biolayer interferometry; assay type: binding
Summary of the method: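 Ni-NTA biosensors loaded with 10 μg/mL His-tagged full-length Pin1 for 600 s, quenched 300 s with buffer plus 10 mM imidazole and 25 μg/mL biotin. Association with singly or dually phosphorylated peptide at 80–1.25 μM for 600 s, then 600 s dissociation in buffer. Buffer: 10 mM HEPES, 20 mM NaCl, 0.1 mM TCEP, pH 7.4; 25°C. Pin1-free sensors served as nonspecific-binding reference.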

[2] = target: T1, Pin1-FL (Homo sapiens, UniProt Q13526); assay type: binding; details: B = C-terminal site
Summary of the method: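 Full-length Pin1 underwent reverse titration with dually phosphorylated peptides; HSQC perturbations in N and H dimensions were fit separately (fmincon). The multistate model added two bivalent states, each with its own Keq. Non-bivalent KD and bound shifts were fixed from single-site titrations. Residues needed distinct bound shifts per motif. Reduced chi-square used σH 0.00407 and σN 0.0205 ppm.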

[3] = target: T1, Pin1-FL; test: Simulation of Pin1-FL binding at low micromolar concentrations

T1 sequence (Q13526 whole entry): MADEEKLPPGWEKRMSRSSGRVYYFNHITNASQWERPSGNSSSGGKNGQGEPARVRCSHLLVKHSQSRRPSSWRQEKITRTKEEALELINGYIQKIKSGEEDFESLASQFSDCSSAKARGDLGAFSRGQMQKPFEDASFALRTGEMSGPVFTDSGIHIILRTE
Pin1-FL (with 6X-His tag), sequence (Q13526 whole entry): as above

CC(C)C[C@H](NC(=O)[C@H](Cc1ccccc1)NC(=O)[C@@H](NC(=O)[C@@H](N)CO)[C@@H](C)O)C(=O)N[C@@H](COP(=O)(O)O)C(=O)N1CCC[C@H]1C(=O)N[C@@H](C)C(=O)N[C@@H](Cc1ccccc1)C(=O)N1CCC[C@H]1C(=O)NCC(=O)O [p144] (H-STFL[pS]PAFPG-OH)
Pin1 binding detected by biolayer interferometry ([1]; peptide 1.25-80 μM, BLI buffer pH 7.4, 25°C): not measurable

CC(=O)N[C@@H](CCC(=O)O)C(=O)N[C@@H](C)C(=O)N[C@@H](CCC(=O)O)C(=O)N[C@@H](C)C(=O)N[C@@H](Cc1c[nH]c2ccccc12)C(=O)N[C@@H](COP(=O)(O)O)C(=O)N1CCC[C@H]1C(=O)N[C@@H](CCCNC(=N)N)C(=O)N[C@@H](CCCCN)C(=O)N[C@@H](CC(C)C)C(=O)N1CCC[C@H]1C(=O)N[C@@H](CO)C(=O)N[C@@H](CO)C(=O)N[C@@H](C)C(=O)N[C@@H](CO)C(=O)N[C@H](C(=O)N[C@@H](Cc1ccccc1)C(=O)N[C@@H](CC(C)C)C(=O)N[C@@H](COP(=O)(O)O)C(=O)N1CCC[C@H]1C(=O)N[C@@H](C)C(=O)N[C@@H](Cc1ccccc1)C(=O)N1CCC[C@H]1C(=O)NCC(N)=O)[C@@H](C)O [p131/p144] (Ac-EAEAW[pS]PRKLPSSASTFL[pS]PAFPG-NH2)
KeqB:WW (Fitted Keq^A:WW, Keq^B:WW and Δδbound for bivalent states) ([2]; nitrogen dimension): 0.02
KeqB:WW (Fitted Keq^A:WW, Keq^B:WW and Δδbound for bivalent states) ([2]; proton dimension): 0.43
Kd [1]: 1 µM
ΔGequiv (change in Gibbs free energy) ([3]; corresponds to the equivalent bimolecular KD at 20 μM peptide): -7.49 kcal/mol
total fraction of bound Pin1 ([3]; simulated, 20 μM peptide, total Pin1 ~0.5 μM, sum of all bound Pin1 species divided by total Pin1): 0.85
